Where “and” joins values, the source holds several entries; their conditions need not be identical. Equal entries are not always repeated. Where two headings read alike, the source gives them in different places.
Tested on: patients with selected advanced solid tumors
Format: in vivo, human
Outline: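 Adults (≥18 y) with histologically or cytologically confirmed selected advanced solid tumours. Oral test compound started at 200 mg QD, with planned escalation to 400 mg QD, plus anti-PD-1 antibody 2 mg/kg IV every 3 weeks. DLT incidence defined the MTD (DLT criteria in supplement). AEs and lab abnormalities were graded by CTCAE v4.03 in all patients given ≥1 dose and summarized descriptively.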

[1] = Phase 1b, ARRY-382 200 mg, N = 6
[2] = Phase 1b, ARRY-382 300 mg, N = 6
[3] = Phase 1b, ARRY-382 400 mg, N = 7

Structure (SMILES): Cc1cccc(Cn2nc(C3CC3)c3c(NC(=O)c4cnc5cc(OCCN6CCN(C)CC6)ccn45)cccc32)n1 [ARRY-382]
- Patients with DLTs (300-mg cohort: Grade 3 acute pancreatitis): 1/6
- Patients with DLTs (400-mg cohort: Grade 2 increased CPK, Grade 3 increased ALT, AST and bilirubin): 2/7
- MTD (and RP2D) of ARRY-382 in combination with pembrolizumab (Phase 1b): 300 mg QD
- Patients with a Grade 4 AE (Phase 1b): 6 (31.6%) n (%)
- Patients with a grade 3 AE (Phase 1b): 9 (47.4%) n (%)
- Patients with ≥1 TEAE (Phase 1b): 94.7%
- Permanently discontinued due to AEs (Phase 1b): 2 (10.5%) n (%)
- Deaths (Phase 1b, 12 due to disease progression, 3 for reasons unknown): Fifteen
- ARRY-382-related grade ≥3 AEs (Phase 1b, 200-mg cohort): 50.0%
- Discontinued due to AEs (primary reason) (Phase 1b, 200-mg cohort, one patient): 16.7%
- ARRY-382-related grade ≥3 AEs (Phase 1b, 300-mg cohort): 100.0%
- ARRY-382-related SAE (Grade 3 ALT and AST increased) (Phase 1b, 300-mg cohort, one patient): 16.7%
- ARRY-382-related grade ≥3 AEs (Phase 1b, 400-mg cohort): 42.9%
- ARRY-382-related AEs: ALT increased [1]: 2 (33.3) n (%)
- ARRY-382-related AEs: AST increased [1]: 1 (16.7) n (%)
- ARRY-382-related AEs: All AEs [1]: 5 (83.3%) n (%) and 5 (83.3) n (%)
- ARRY-382-related AEs: Amylase increased [1]: 1 (16.7) n (%)
- ARRY-382-related AEs: Blood CPK increased [1]: 2 (33.3) n (%)
- ARRY-382-related AEs: Blood alkaline phosphatase increased [1]: 1 (16.7) n (%)
- ARRY-382-related AEs: Chills [1]: 1 (16.7) n (%)
- ARRY-382-related AEs: Fatigue [1]: 2 (33.3) n (%)
- ARRY-382-related AEs: Lipase increased [1]: 1 (16.7) n (%)
- ARRY-382-related AEs: Nausea [1]: 0 (0.0) n (%)
- ARRY-382-related AEs: Pruritus [1]: 2 (33.3) n (%)
- ARRY-382-related AEs: Pyrexia [1]: 1 (16.7) n (%)
- ARRY-382-related AEs: Rash maculo-papular [1]: 1 (16.7) n (%)
- ARRY-382-related AEs: Thrombocytopenia [1]: 0 (0.0) n (%)
- ARRY-382-related AEs: ALT increased [2]: 3 (50.0) n (%)
- ARRY-382-related AEs: AST increased [2]: 5 (83.3) n (%)
- ARRY-382-related AEs: All AEs [2]: 6 (100.0%) n (%) and 6 (100.0) n (%)
- ARRY-382-related AEs: Amylase increased [2]: 3 (50.0) n (%)
- ARRY-382-related AEs: Blood CPK increased [2]: 3 (50.0) n (%)
- ARRY-382-related AEs: Blood alkaline phosphatase increased [2]: 2 (33.3) n (%)
- ARRY-382-related AEs: Chills [2]: 0 (0.0) n (%)
- ARRY-382-related AEs: Fatigue [2]: 2 (33.3) n (%)
- ARRY-382-related AEs: Lipase increased [2]: 4 (66.7) n (%)
- ARRY-382-related AEs: Nausea [2]: 1 (16.7) n (%)
- ARRY-382-related AEs: Pruritus [2]: 2 (33.3) n (%)
- ARRY-382-related AEs: Pyrexia [2]: 0 (0.0) n (%)
- ARRY-382-related AEs: Rash maculo-papular [2]: 2 (33.3) n (%)
- ARRY-382-related AEs: Thrombocytopenia [2]: 1 (16.7) n (%)
- ARRY-382-related AEs: ALT increased [3]: 2 (28.6) n (%)
- ARRY-382-related AEs: AST increased [3]: 2 (28.6) n (%)
- ARRY-382-related AEs: All AEs [3]: 5 (71.4%) n (%) and 5 (71.4) n (%)
- ARRY-382-related AEs: Amylase increased [3]: 1 (14.3) n (%)
- ARRY-382-related AEs: Blood CPK increased [3]: 2 (28.6) n (%)
- ARRY-382-related AEs: Blood alkaline phosphatase increased [3]: 2 (28.6) n (%)
- ARRY-382-related AEs: Chills [3]: 1 (14.3) n (%)
- ARRY-382-related AEs: Fatigue [3]: 0 (0.0) n (%)
- ARRY-382-related AEs: Lipase increased [3]: 1 (14.3) n (%)
- ARRY-382-related AEs: Nausea [3]: 2 (28.6) n (%)
- ARRY-382-related AEs: Pruritus [3]: 0 (0.0) n (%)
- ARRY-382-related AEs: Pyrexia [3]: 1 (14.3) n (%)
- ARRY-382-related AEs: Rash maculo-papular [3]: 1 (14.3) n (%)
- ARRY-382-related AEs: Thrombocytopenia [3]: 1 (14.3) n (%)
- ARRY-382-related AEs: ALT increased (Phase 1b, Total, N = 19): 7 (36.8) n (%)
- ARRY-382-related AEs: AST increased (Phase 1b, Total, N = 19): 8 (42.1) n (%)
- ARRY-382-related AEs: All AEs (Phase 1b, Total, N = 19): 16 (84.2%) n (%) and 16 (84.2) n (%)
- ARRY-382-related AEs: Amylase increased (Phase 1b, Total, N = 19): 5 (26.3) n (%)
- ARRY-382-related AEs: Blood CPK increased (Phase 1b, Total, N = 19): 7 (36.8) n (%)
- ARRY-382-related AEs: Blood alkaline phosphatase increased (Phase 1b, Total, N = 19): 5 (26.3) n (%)
- ARRY-382-related AEs: Chills (Phase 1b, Total, N = 19): 2 (10.5) n (%)
- ARRY-382-related AEs: Fatigue (Phase 1b, Total, N = 19): 4 (21.1) n (%)
- ARRY-382-related AEs: Lipase increased (Phase 1b, Total, N = 19): 6 (31.6) n (%)
- ARRY-382-related AEs: Nausea (Phase 1b, Total, N = 19): 3 (15.8) n (%)
- ARRY-382-related AEs: Pruritus (Phase 1b, Total, N = 19): 4 (21.1) n (%)
- ARRY-382-related AEs: Pyrexia (Phase 1b, Total, N = 19): 2 (10.5) n (%)
- ARRY-382-related AEs: Rash maculo-papular (Phase 1b, Total, N = 19): 4 (21.1) n (%)
- ARRY-382-related AEs: Thrombocytopenia (Phase 1b, Total, N = 19): 2 (10.5) n (%)
- ARRY-382-related increased ALT (Phase 1b, all patients): 36.8%
- ARRY-382-related increased AST (Phase 1b, all patients): 42.1%
- ARRY-382-related increased CPK (Phase 1b, all patients): 36.8%
- Patients reporting DLTs (Phase 1b, overall): 3/19
- Periorbital edema (Phase 1b, overall): 5.3%

From article PMC9359741 (Clinical Cancer Research, 2022)
